Measurements published in ChEMBL document CHEMBL4732100, “Water-soluble inhibitors of ABCG2 (BCRP) - A fragment-based and computational approach” (Eur J Med Chem, 2021).
Converted amounts (≈) assume the structure as drawn.

Tests used:
[1] = target: T1, Broad substrate specificity ATP-binding cassette transporter ABCG2 (Homo sapiens, UniProt Q9UNQ0); assay: Inhibition of human ABCG2 in human MCF7/Topo cells assessed as accumulation of substrate Hoechst […] stain measured after 2 hrs by fluorometric microplate reader assay; assay type: cell-based
T1 sequence (Q9UNQ0 whole entry): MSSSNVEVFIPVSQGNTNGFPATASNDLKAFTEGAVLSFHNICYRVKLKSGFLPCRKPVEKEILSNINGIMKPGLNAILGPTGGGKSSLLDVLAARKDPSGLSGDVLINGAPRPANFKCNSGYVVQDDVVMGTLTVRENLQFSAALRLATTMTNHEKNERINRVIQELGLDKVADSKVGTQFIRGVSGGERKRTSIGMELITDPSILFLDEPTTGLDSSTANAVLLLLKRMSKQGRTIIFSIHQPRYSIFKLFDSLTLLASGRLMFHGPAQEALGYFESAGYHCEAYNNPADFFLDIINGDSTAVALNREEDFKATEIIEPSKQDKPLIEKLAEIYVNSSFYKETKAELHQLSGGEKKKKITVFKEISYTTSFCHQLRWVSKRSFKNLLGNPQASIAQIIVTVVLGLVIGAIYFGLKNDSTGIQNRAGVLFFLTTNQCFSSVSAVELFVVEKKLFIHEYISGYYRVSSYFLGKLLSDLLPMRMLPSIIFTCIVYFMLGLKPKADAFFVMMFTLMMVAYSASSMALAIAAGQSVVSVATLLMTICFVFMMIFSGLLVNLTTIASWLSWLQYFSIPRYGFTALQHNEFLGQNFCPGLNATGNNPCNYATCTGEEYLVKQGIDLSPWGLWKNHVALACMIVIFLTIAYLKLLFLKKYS

ABCG2 = target: T2, ABCG2 (Homo sapiens, UniProt Q9UNQ0); assay: Inhibition of human ABCG2 in human MCF7/Topo cells assessed as accumulation of substrate Hoechst […] stain at 10 uM measured after 2 hrs by fluorometric microplate reader assay relative to FTC; assay type: cell-based; conditions: read-out: Imax
T2 sequence (Q9UNQ0 whole entry): T1 sequence (Q9UNQ0 whole entry)

[2] = target: ATP-dependent translocase ABCB1 (Homo sapiens, UniProt P08183); assay: Inhibition of ABCB1 in human KB-V1 cells assessed as accumulation of substrate calcein-AM stain measured after 10 mins by fluorometric microplate reader assay; assay type: cell-based
Chain of ATP-dependent translocase ABCB1 (P08183 whole entry): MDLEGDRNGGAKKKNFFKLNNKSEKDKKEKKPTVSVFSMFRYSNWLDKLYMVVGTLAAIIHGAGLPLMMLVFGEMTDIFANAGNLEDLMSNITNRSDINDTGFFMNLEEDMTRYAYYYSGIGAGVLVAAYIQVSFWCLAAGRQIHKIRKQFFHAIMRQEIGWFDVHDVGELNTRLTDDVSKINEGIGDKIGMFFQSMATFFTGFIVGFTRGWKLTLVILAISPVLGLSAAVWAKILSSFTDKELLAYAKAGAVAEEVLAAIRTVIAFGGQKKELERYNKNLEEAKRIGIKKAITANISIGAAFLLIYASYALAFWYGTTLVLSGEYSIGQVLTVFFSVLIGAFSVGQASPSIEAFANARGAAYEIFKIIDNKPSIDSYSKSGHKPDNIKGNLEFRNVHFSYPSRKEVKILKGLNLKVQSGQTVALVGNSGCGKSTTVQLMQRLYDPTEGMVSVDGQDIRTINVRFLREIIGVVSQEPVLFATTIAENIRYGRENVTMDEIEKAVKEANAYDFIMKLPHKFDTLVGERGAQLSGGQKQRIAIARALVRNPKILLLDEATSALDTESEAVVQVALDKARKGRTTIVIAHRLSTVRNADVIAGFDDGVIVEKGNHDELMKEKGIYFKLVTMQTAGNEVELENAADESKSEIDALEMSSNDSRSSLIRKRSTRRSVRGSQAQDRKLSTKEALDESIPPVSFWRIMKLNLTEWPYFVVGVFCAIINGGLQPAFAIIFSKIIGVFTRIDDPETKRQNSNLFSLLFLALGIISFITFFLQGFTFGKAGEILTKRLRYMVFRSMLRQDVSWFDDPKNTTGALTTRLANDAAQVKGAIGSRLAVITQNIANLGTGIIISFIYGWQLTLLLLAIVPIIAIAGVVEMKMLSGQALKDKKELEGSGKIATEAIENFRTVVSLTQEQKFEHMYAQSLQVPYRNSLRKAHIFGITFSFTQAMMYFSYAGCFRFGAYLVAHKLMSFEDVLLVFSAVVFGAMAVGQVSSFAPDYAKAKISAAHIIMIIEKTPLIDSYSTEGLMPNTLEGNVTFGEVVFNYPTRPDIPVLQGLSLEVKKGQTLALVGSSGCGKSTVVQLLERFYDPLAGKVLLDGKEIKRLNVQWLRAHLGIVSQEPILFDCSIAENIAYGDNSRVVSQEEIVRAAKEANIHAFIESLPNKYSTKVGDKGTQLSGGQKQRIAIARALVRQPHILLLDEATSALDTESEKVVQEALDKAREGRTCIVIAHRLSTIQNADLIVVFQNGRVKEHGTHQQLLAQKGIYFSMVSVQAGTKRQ
Outline: (§1)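 KB-V1 cells (ABCB1-overexpressing KB variant) kept under 330 nM vinblastine. Calcein-AM accumulation read by fluorescence after intracellular cleavage to calcein. Compounds tested up to 100 µM. Inhibition is normalized to 10 µM tariquidar set to 100% (Imax). Mean ± SEM from ≥3 experiments in triplicate.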

ABCB1 = ABCB1 (Homo sapiens, UniProt P08183); assay: Inhibition of ABCB1 in human KB-V1 cells assessed as accumulation of substrate calcein-AM stain at 10 uM measured after 10 mins by fluorometric microplate reader assay relative to Tariquidar; assay type: cell-based; conditions: probe calcein-AM, read-out: Imax; outline: as §1
Chain of ABCB1 (P08183 whole entry): as above

[3] = Inhibition of human ABCC1 expressed in MDCK-MRP1 cells assessed as accumulation of substrate calcein-AM stain measured after 1 hr by fluorometric microplate reader assay; assay type: cell-based, Canis lupus familiaris
Outline: (§2)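 MDCK.2 cells transfected with human ABCC1 (MDCK.2-MRP1), trypsinized with 2X trypsin/EDTA for 30 min. Calcein-AM accumulation measured fluorometrically. Compounds tested up to 100 µM. Inhibition is normalized to 30 µM reversan set to 100% (Imax). Mean ± SEM from ≥3 experiments in triplicate.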

[4] = Thermodynamic solubility of compound in PBS at pH 7.4 […] by shake-flask method; assay type: physicochemical; conditions: buffer
[5] = Kinetic solubility of compound in PBS at pH 7.4 measured after 2 hrs by turbidimetric measurement; conditions: read-out: Kinetic_solubility
MDCK-MRP1 = assay: Inhibition of human ABCC1 expressed in MDCK-MRP1 cells assessed as accumulation of substrate calcein-AM stain at 30 uM measured after 1 hr by fluorometric microplate reader assay relative to Reversan; assay type: cell-based; conditions: Canis lupus familiaris; outline: as §2

Compound | IC50 ([1]; read-out: IC50) [nM] | Emax at 2 h, 10 µM (ABCG2) [%] | IC50 ([2]; read-out: IC50) [nM] | Emax at 10 min, 10 µM (ABCB1) [%] | IC50 [3] | Therm_solubility [4] [µM] | solubility kinetic at 2 h [5] [µM] | IC50 ([2]; kb-v1) | IC50 ([3]; read-out: IC50) [nM] | Imax (MDCK-MRP1) [%] | IC50 ([1]; mcf7/topo)
CCC(=O)c1ccc(-c2cn(-c3ccc(CCN4CCc5cc(OC)c(OC)cc5C4)cc3)nn2)cc1NC(=O)c1ccc(OC)cn1 | 116 | 68 | > 2780 | > 13 | Not Active | 0.119 | 3 (≈ 1.94 µg/mL) |  |  |  | 
CCC(=O)c1ccc(-c2cn(-c3ccc(CCN4CCc5cc(OC)c(OC)cc5C4)cc3)nn2)cc1NC(=O)c1cc(=O)c2ccccc2o1 | 80 | 65 |  |  | Not Active | 0.149 | 7 (≈ 4.79 µg/mL) | Not Active |  |  | 
CCC(=O)c1ccc(-c2cn(-c3ccc(CCN4CCc5cc(OC)c(OC)cc5C4)cc3)nn2)cc1NC(=O)c1cccc(Cl)n1 | 116 | 95 |  |  | Not Active | < 0.1 | 1 (≈ 0.651 µg/mL) | Not Active |  |  | 
CCC(=O)c1ccc(-c2cn(CCO)nn2)cc1NC(=O)c1cc(=O)c2ccccc2o1 | > 1100 | > 71 | > 2290 | > 41 |  | 0.575 | 3 (≈ 1.3 µg/mL) |  | > 1960 | > 33 | 
COC(=O)c1ccc(-c2cn(-c3ccc(CCN4CCc5cc(OC)c(OC)cc5C4)cc3)nn2)cc1NC(=O)c1ccc2ccccc2n1 |  |  |  |  |  |  |  | Not Active |  |  | 
CCC(=O)c1ccc(-c2cn(-c3ccc(CCN4CCc5cc(OC)c(OC)cc5C4)cc3)nn2)cc1NC(=O)c1ccc2ccccc2c1 | 249 | 70 |  |  | Not Active | < 0.1 | 3 (≈ 2 µg/mL) | Not Active |  |  | 
Cc1ccc(-c2cn(CCO)nn2)c(NC(=O)c2cc(=O)c3ccccc3o2)c1 | 447 | 91 |  |  | Not Active | < 0.1 | 3 (≈ 1.17 µg/mL) | Not Active |  |  | 
CCC(=O)c1ccc(-c2cn(-c3ccc(CCN4CCc5cc(OC)c(OC)cc5C4)cc3)nn2)cc1NC(=O)c1cccc(O)n1 | 328 | 75 | > 18500 | > 14 | Not Active | 0.855 | 7 (≈ 4.43 µg/mL) |  |  |  | 
CCC(=O)c1ccc(-c2cn(-c3ccc(CCN4CCc5cc(OC)c(OC)cc5C4)cc3)nn2)cc1NC(=O)c1cccc([N+](=O)[O-])n1 | 70 | 91 |  |  | Not Active | < 0.1 | 10 (≈ 6.62 µg/mL) | Not Active |  |  | 
CCC(=O)c1ccc(-c2cn(CCN3CCCC3)nn2)cc1NC(=O)c1cc(=O)c2ccccc2o1 | 158 | 70 |  |  | Not Active | 1.483 | 30 (≈ 14.6 µg/mL) | Not Active |  |  | 
COC(=O)c1ccc(Br)cc1NC(=O)c1ccc2ccccc2n1 | 1920 | 86 |  |  | Not Active |  |  | Not Active |  |  | 
CCC(=O)c1ccc(-c2cn(-c3ccc(CCN4CCc5cc(OC)c(OC)cc5C4)cc3)nn2)cc1NC(=O)c1ccc2c(n1)CCCC2 | 180 | 63 |  |  | Not Active | < 0.1 | 7 (≈ 4.7 µg/mL) | Not Active |  |  | 
CCC(=O)c1ccc(-c2cn(-c3ccc(CCN4CCc5cc(OC)c(OC)cc5C4)cc3)nn2)cc1NC(=O)c1cccc(C)n1 | 166 | 81 | > 9970 | > 19 | Not Active | 0.445 | 3 (≈ 1.89 µg/mL) |  |  |  | 
CCC(=O)c1ccc(-c2cn(-c3ccc(CCN4CCc5cc(OC)c(OC)cc5C4)cc3)nn2)cc1NC(=O)c1cc2ccccc2o1 | 120 | 78 |  |  | Not Active | < 0.1 | 7 (≈ 4.59 µg/mL) | Not Active |  |  | 
COC(=O)c1ccc(Br)cc1NC(=O)c1cc(=O)c2ccccc2o1 | 140 | 91 |  |  | Not Active | 0.109 | 10 (≈ 4.02 µg/mL) | Not Active |  |  | 
COc1cc2c(cc1OC)CN(CCc1ccc(-n3cc(-c4ccccc4)nn3)cc1)CC2 | 3610 | 41 |  |  | Not Active |  |  | Not Active |  |  | 
CCC(=O)c1ccc(-c2cn(-c3ccc(CCN4CCc5cc(OC)c(OC)cc5C4)cc3)nn2)cc1NC(=O)c1ccc2ccccc2n1 |  |  |  |  |  | 0.078 | 3 (≈ 2 µg/mL) | Not Active |  |  | 
CCC(=O)c1ccc(-c2cn(CC(=O)O)nn2)cc1NC(=O)c1cc(=O)c2ccccc2o1 |  |  |  |  | Not Active |  | 10 (≈ 4.46 µg/mL) | Not Active |  |  | Not Active
CCC(=O)c1ccc(-c2cn(-c3ccc(CCN4CCc5cc(OC)c(OC)cc5C4)cc3)nn2)cc1NC(=O)c1cccc(N)n1 | 82 | 75 |  |  | Not Active | < 0.1 | 10 (≈ 6.32 µg/mL) | Not Active |  |  | 
